High-throughput results deposited in PubChem by Broad Institute.
IDH1 R132H inh – blocks human IDH1 R132H reductase activity | O75874 | diaphorase/resazurin fluorescence, 60 min | inhibition, % at 10 µM | 70,000 compounds, 0.18% hits | AID 624101; in the data active means inhibition above about 34%; inconclusive means no clear call, values can overlap the other calls; inactive means below about 11%;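 further: 0% = DMSO and 100% = no enzyme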
Target sequence (O75874 whole entry R132H): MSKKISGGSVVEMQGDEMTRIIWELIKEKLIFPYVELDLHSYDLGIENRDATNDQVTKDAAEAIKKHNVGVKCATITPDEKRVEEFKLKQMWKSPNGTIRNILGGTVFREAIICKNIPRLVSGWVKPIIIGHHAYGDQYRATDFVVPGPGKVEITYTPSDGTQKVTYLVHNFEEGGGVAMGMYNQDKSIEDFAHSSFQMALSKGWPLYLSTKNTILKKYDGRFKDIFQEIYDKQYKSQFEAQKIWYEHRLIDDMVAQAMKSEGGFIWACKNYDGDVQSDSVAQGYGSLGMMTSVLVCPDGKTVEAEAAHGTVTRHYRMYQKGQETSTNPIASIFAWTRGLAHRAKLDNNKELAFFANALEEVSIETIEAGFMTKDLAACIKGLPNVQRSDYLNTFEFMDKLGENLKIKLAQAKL
T cruzi growth-1 – T. cruzi proliferation inhibition | T. cruzi beta-gal in NIH3T3, GalScreen luminescence, 90 h | inhibition, % at 8.34 µM | 77,000 compounds, 5.9% hits | AID 624255;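 active means mean inhibition above about 93%, with at least 55% of replicates each passing it, limit read from the data, passing the limit was not always enough; inconclusive means only one of those two conditions holds; inactive means neither condition holds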
GASC1 inh – inhibitors of human demethylase GASC-1 KDM4C; Q9H3R0; inhibition, % at 12.5 µM; GST-KDM4C 2-372, H3K9me3 peptide, LANCE TR-FRET; AID 720574; 96,000 compounds, 0.15% hits;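 active means mean replicate inhibition above about 25%, with at least 55% of replicates also reaching it, limit read from the data, passing the limit was not always enough; inconclusive means only one of those two conditions met; inactive means neither condition met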
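Material: GST-tagged GASC-1 (JMJD2C) catalytic fragment, aa 2-372 / Quantity: enzyme final amount 10 nM / Medium: HEPES buffer, pH 7.5, plus ascorbate / Doses: one test concentration per compound / Incubation: 30 min reaction, 60 min detection, RT / Measured by: LANCE TR-FRET / Read-out: inhibition from TR-FRET ratio decrease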
T cruzi growth-2 – blocks T. cruzi growth in NIH3T3 host cells. inhibition, % at 8.35 µM. 5,600 compounds, 72% hits. AID 651739. shares compounds with T cruzi growth-1. T. cruzi beta-gal in NIH3T3, GalScreen luminescence, 90 h;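 active means mean replicate inhibition above about 95% and at least 55% of replicates individually reaching it, limit read from the data; inconclusive means only one of the two criteria is met; inactive means neither criterion is met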
T cruzi growth-3 – inhibitors of T. cruzi proliferation | T. cruzi beta-gal in NIH3T3, GalScreen luminescence, 90 h | 5,600 compounds, 21% hits | inhibition, % at 2.09 µM | shares compounds with T cruzi growth-1;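 active means mean inhibition above about 95%, with at least 55% of replicates also reaching it, limit read from the data; inconclusive means meets just one of the two conditions; inactive means meets neither condition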;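 further: plate controls were neutral control median for no effect and positive control median for full effect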
3T3 cytotox – cytotoxicity in mouse NIH/3T3 fibroblasts; shares compounds with T cruzi growth-1; NIH/3T3 viability, CellTiter-Glo ATP luminescence, 90 h; cytotoxicity (signal decrease), % at 8.35 µM; 5,600 compounds, 14% hits; AID 651742;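 active means mean signal decrease across replicates above about 35% based on untreated-well scatter, with enough replicates individually passing, limit read from the data; inconclusive means no rule stated though some were filed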;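 further: 0% = median of neutral control wells and 100% = median of positive control wells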
NIH3T3 tox 2 – NIH/3T3 (mouse) viability loss | shares compounds with T cruzi growth-1 | NIH/3T3 viability, CellTiter-Glo ATP luminescence, 90 h | inhibition, % at 24.9 µM | 5,600 compounds, 56% hits;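 active means mean loss of cell viability signal at or above a set limit, and enough replicates individually reaching it; inconclusive means meets only the mean limit or only the replicate share; inactive means meets neither condition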;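 further: 0% = median of neutral control wells and 100% = median of positive control wells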
An asterisk follows results filed as active; ! = a repeat was not active. The full list was thinned out, with hits kept by preference.

Results for O=C(C[C@@H]1C=C[C@H](NS(=O)(=O)c2ccc(F)cc2)[C@H](CO)O1)N1CCC(Cc2ccccc2)CC1 ?
IDH1 R132H inh: -0.2; T cruzi growth-1: 42.1; GASC1 inh: -2.7

What do the screens show for `C/C=C/c1ccc([C@@H]2[C@H](CO)N(C(=O)NCCC)[C@H]2CNC(=O)C2CC2)cc1`?
T cruzi growth-1: 20.8; GASC1 inh: 1.5

Results for C[C@H]1CN([C@@H](C)CO)C(=O)Cc2cc(NS(=O)(=O)c3ccc(F)cc3)ccc2O[C@H]1CN(C)CC1CCCCC1 ?
IDH1 R132H inh: -0.4; T cruzi growth-1: 66.9; GASC1 inh: -1.6

How did C[C@@H]1CCCCO[C@@H](CN(C)S(=O)(=O)c2cccs2)[C@@H](C)CN([C@@H](C)CO)C(=O)c2cc(NC(=O)Nc3ccc(F)cc3)ccc2O1 do in these assays?
IDH1 R132H inh: 0.6; T cruzi growth-1: 27.0; GASC1 inh: 0.0

Results for O=[N+]([O-])c1ccccc1/C=C/CN1CCN(CCO)CC1 ?
IDH1 R132H inh: -0.5

Results for COc1cccc(S(=O)(=O)N2C[C@H](O)COC[C@H]3O[C@@H](CC(=O)N4CCOCC4)CC[C@@H]32)c1 ?
T cruzi growth-1: inconclusive; GASC1 inh: 0.2; T cruzi growth-2: 12.5; T cruzi growth-3: 13.9; 3T3 cytotox: 10.8; NIH3T3 tox 2: 1.3

What do the screens show for `COC(=O)c1ccccc1NC(=O)CN(c1cc(Cl)c(Cl)cc1Cl)S(C)(=O)=O`?
IDH1 R132H inh: -0.3

What do the screens show for `CC(C)CC#Cc1ccc2c(c1)O[C@@H](CN(C)Cc1cccnc1)[C@@H](C)CN([C@@H](C)CO)S2(=O)=O`?
IDH1 R132H inh: 10.1; T cruzi growth-1: 107.6*; GASC1 inh: -0.7; T cruzi growth-2: 108.3*; T cruzi growth-3: 90.5; 3T3 cytotox: 29.9; NIH3T3 tox 2: 107.0*

How did COc1ccc(S(=O)(=O)N2CCCCN3[C@H](C2)[C@@H](c2ccc(C#CCC(C)C)cc2)[C@@H]3CO)cc1 do in these assays?
T cruzi growth-1: 64.9; GASC1 inh: -0.4

What do the screens show for `Cc1ccc(S(=O)(=O)N(C)C[C@H]2OCCCC[C@H](C)Oc3ccc(NS(=O)(=O)c4ccccc4)cc3C(=O)N([C@H](C)CO)C[C@H]2C)cc1`?
T cruzi growth-1: inconclusive; GASC1 inh: -1.6

What do the screens show for `CC(C)c1ccc(NC(=O)CSc2n[nH]c(-c3ccc(Cl)cc3)n2)cc1`?
IDH1 R132H inh: 0.5

Results for COc1ccccc1NC(=O)N1CC[C@@H]2[C@H]1c1cc(C#Cc3ccc(F)cc3)ccc1N(C)[C@@H]2CO ?
T cruzi growth-1: inconclusive; GASC1 inh: -0.8; T cruzi growth-2: 98.5*; T cruzi growth-3: 111.3*; 3T3 cytotox: 2.4; NIH3T3 tox 2: 12.2

How did CC(C)CC#Cc1ccc2c(c1)O[C@@H](CN(C)CC1CCOCC1)[C@H](C)CN([C@@H](C)CO)S2(=O)=O do in these assays?
IDH1 R132H inh: 0.2; T cruzi growth-1: 107.1; GASC1 inh: -2.1

What do the screens show for `CCC(C)c1cnc(Cc2ccccc2)c(=O)[nH]1` (stereo not given)?
IDH1 R132H inh: 0.1

What do the screens show for `CC(C)CC#Cc1ccc2c(c1)O[C@@H](CN(C)C(=O)C1CCCCC1)[C@H](C)CN([C@H](C)CO)S2(=O)=O`?
IDH1 R132H inh: -8.5; T cruzi growth-1: 114.0*; GASC1 inh: 3.6; T cruzi growth-2: 100.2*; T cruzi growth-3: 111.5*; 3T3 cytotox: -2.1; NIH3T3 tox 2: 103.9*

How did COc1ccc([N+](=O)[O-])cc1NC(=O)CN(c1ccccc1F)S(C)(=O)=O do in these assays?
IDH1 R132H inh: 1.1

Results for CCOC(=O)c1c(NC(=S)Nc2cnccn2)sc(C)c1-c1ccccc1 ?
IDH1 R132H inh: 0.7

How did CC(C)NC(=O)Nc1ccc2c(c1)C(=O)N([C@@H](C)CO)C[C@@H](C)[C@H](CN(C)C(=O)NC1CCCCC1)OCCCC[C@@H](C)O2 do in these assays?
IDH1 R132H inh: 1.9; T cruzi growth-1: 96.8*; GASC1 inh: -1.6; T cruzi growth-2: 38.0; T cruzi growth-3: -4.9; 3T3 cytotox: 9.6; NIH3T3 tox 2: -1.4

Results for COc1cccc(-c2ccc3c(c2)[C@H]2[C@H](CCN2C(=O)C2CCOCC2)[C@@H](CO)N3)c1 ?
T cruzi growth-1: 116.2*; GASC1 inh: -1.4; T cruzi growth-2: 104.8*; T cruzi growth-3: 73.2; 3T3 cytotox: -4.6; NIH3T3 tox 2: -0.8

How did CC(=O)c1ccc(NC(=O)CSc2nnc3c4ccccc4n(C)c3n2)cc1 do in these assays?
IDH1 R132H inh: 0.1

What do the screens show for `C[C@H](NC(=O)C[C@H]1CC[C@H]2[C@@H](COC[C@@H](O)CN2Cc2ccc(C(F)(F)F)cc2)O1)c1ccccc1`?
T cruzi growth-1: 73.1; GASC1 inh: -1.2

How did CCN(CC)S(=O)(=O)c1ccc(OC)c(NC(=O)c2cc3ccccc3oc2=O)c1 do in these assays?
IDH1 R132H inh: -0.2

What do the screens show for `COC(=O)c1ccccc1NC(=O)CN1C(=O)c2cccc3cccc1c23`?
IDH1 R132H inh: -0.1

How did C[C@@H]1CN([C@@H](C)CO)C(=O)Cc2cc(NS(=O)(=O)c3ccc(F)cc3)ccc2O[C@H]1CN(C)CC1CCCCC1 do in these assays?
IDH1 R132H inh: 1.8; T cruzi growth-1: 106.4*; GASC1 inh: 1.5; T cruzi growth-2: 111.7*; T cruzi growth-3: 53.9; 3T3 cytotox: 6.5; NIH3T3 tox 2: 103.5*

Results for COc1ccccc1-c1ccc2n(c1=O)C[C@H]1[C@H](CO)[C@@H](C(=O)Nc3nccs3)N(CC3CC3)[C@@H]21 ?
T cruzi growth-1: inconclusive; GASC1 inh: 3.1; T cruzi growth-2: -1.0; T cruzi growth-3: -27.6; 3T3 cytotox: 3.2; NIH3T3 tox 2: 11.4

How did COc1ccc(NC(=O)Nc2ccc3c(c2)C(=O)N([C@H](C)CO)C[C@H](C)[C@H](CN(C)S(=O)(=O)c2ccc(OC)cc2)OCCCC[C@H](C)O3)cc1 do in these assays?
T cruzi growth-1: inconclusive; GASC1 inh: 1.1; T cruzi growth-2: 104.0*; T cruzi growth-3: 50.5; 3T3 cytotox: 3.1; NIH3T3 tox 2: 13.8

How did Cc1noc(C)c1NC(=O)N(C)C[C@@H]1OCc2ccccc2-c2ccccc2C(=O)N([C@@H](C)CO)C[C@@H]1C do in these assays?
T cruzi growth-1: -21.1; GASC1 inh: 1.4

Results for C[C@@H]1CCCCO[C@@H](CN(C)S(C)(=O)=O)[C@@H](C)CN([C@H](C)CO)C(=O)c2cc(N(C)C)ccc2O1 ?
T cruzi growth-1: 100.7*!; GASC1 inh: 3.8; T cruzi growth-2: 3.1; T cruzi growth-3: -21.5; 3T3 cytotox: -11.5; NIH3T3 tox 2: -11.4

What do the screens show for `COc1ccc(-c2ccc([C@H]3[C@@H](C#N)N(C(=O)C4CC4)[C@H]3CO)cc2)cc1`?
T cruzi growth-1: 105.0*; GASC1 inh: -1.8; T cruzi growth-2: 83.2; T cruzi growth-3: 35.5; 3T3 cytotox: -8.9; NIH3T3 tox 2: 20.1
